Tests used:
[1] = Oral absorption expressed as peak plasma conc (Cmax) after oral dosing of 50 mg/kg in rat; format: ADME, organism-based; parameters: dose 50 mg/kg, route oral
How it was run: (§1)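 Rats given compound orally at 50 mg/kg. Serial 200 μL blood samples drawn from the tail vein into heparin-coated microhematocrit tubes at selected times. Red cells removed at once by centrifugation; plasma stored at -80 °C, proteins precipitated with acetonitrile, drug measured by HPLC. Absorption reported as peak plasma concentration (Cmax) and AUC extrapolated to infinity.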

[2] = Oral absorption expressed as Area under curve was determined; format: ADME; parameters: concentration or dose not given beside the values; how it was run: as §1
Endothelin-1 receptor = biological target: T1, Endothelin-1 receptor (Homo sapiens, UniProt P25101); experiment: Inhibitory concentration was determined against selective Endothelin A receptor
T1 sequence (P25101 whole entry): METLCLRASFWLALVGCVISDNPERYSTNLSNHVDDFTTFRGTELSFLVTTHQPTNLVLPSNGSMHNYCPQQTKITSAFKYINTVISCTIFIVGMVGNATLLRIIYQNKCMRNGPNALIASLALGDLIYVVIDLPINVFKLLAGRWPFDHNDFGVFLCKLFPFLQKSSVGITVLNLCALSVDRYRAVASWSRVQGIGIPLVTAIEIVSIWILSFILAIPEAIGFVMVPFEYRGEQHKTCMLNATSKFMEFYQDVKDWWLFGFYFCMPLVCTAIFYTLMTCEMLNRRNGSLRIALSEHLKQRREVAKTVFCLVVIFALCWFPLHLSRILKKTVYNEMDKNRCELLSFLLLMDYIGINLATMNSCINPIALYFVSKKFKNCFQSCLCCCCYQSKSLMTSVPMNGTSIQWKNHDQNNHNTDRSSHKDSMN

[3] = biological target: Endothelin receptor, ET-A/ET-B (Homo sapiens) (UniProt P24530+P25101); experiment: Relative affinity for human ETA over ETB receptors.; format: protein assay
[4] = Oral bioavailability in rat; format: ADME, organism-based; details: in vivo
[5] = Oral bioavailability was evaluated in cat.; format: ADME, organism-based, Felis catus; details: in vivo
[6] = Oral bioavailability was evaluated in dog.; format: ADME, organism-based, Canis lupus familiaris; details: in vivo
[7] = Half life period in plasma was determined; format: ADME, cell-free

Endothelin receptor, ET-A/ET-B (Homo sapiens), sequence (P24530 whole entry, looked up, one chain of several): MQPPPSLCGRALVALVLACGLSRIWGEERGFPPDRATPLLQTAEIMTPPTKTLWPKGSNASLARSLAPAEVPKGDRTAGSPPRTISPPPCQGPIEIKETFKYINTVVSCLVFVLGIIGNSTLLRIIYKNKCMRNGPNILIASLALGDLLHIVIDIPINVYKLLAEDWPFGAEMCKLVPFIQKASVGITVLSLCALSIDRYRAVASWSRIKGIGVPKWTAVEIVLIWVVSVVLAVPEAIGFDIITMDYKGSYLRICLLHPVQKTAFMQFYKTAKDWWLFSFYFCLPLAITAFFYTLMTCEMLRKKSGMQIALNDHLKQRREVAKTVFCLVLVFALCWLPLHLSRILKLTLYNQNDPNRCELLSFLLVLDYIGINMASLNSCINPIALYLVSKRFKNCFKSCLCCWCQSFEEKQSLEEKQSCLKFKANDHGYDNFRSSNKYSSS

| SMILES | Cmax [1] [ng/mL] | AUC [2] [µg·h/mL] | IC50 (Endothelin-1 receptor) [nM] | Selectivity [3] | bioavailability [4] [%] | bioavailability [5] [%] | bioavailability [6] [%] | half-life [7] [h] |
| --- | --- | --- | --- | --- | --- | --- | --- | --- |
| Cc1cc(C)c(CC(=O)c2sccc2S(=O)(=O)Nc2onc(C)c2Cl)c(C)c1O | 2600 | 15.8 | 0.14 | 10800 |  |  |  |  |
| Cc1noc(NS(=O)(=O)c2ccsc2C(=O)Nc2ccc3c(c2)OCO3)c1Br |  |  |  | 500 |  |  |  |  |
| Cc1noc(NS(=O)(=O)c2ccsc2C(=O)Nc2cc3c(cc2C#N)OCO3)c1Cl |  |  |  | 12000 | 8 |  |  |  |
| Cc1ccc(NC(=O)c2sccc2S(=O)(=O)Nc2onc(C)c2Cl)cc1 |  |  |  | 940 |  |  |  |  |
| CC(=O)c1cc(C)cc(C)c1NC(=O)c1sccc1S(=O)(=O)Nc1onc(C)c1Cl | 57600 | 272 | 0.04 | 442000 | 25 | 42 | 70 | 4 |
| Cc1cc2c(cc1CC(=O)c1sccc1S(=O)(=O)Nc1onc(C)c1Cl)OCO2 |  |  |  | 7000 |  |  |  |  |
| CCc1cc(C)cc(C)c1NC(=O)c1sccc1S(=O)(=O)Nc1onc(C)c1Cl | 21800 | 47 | 0.43 |  |  |  |  |  |
| CC(=O)c1cc2c(cc1NC(=O)c1sccc1S(=O)(=O)Nc1onc(C)c1Cl)OCO2 |  |  |  | 3000 | 27 |  |  |  |
| Cc1noc(NS(=O)(=O)c2ccsc2C(=O)Cc2ccc3c(c2)OCO3)c1Cl |  |  |  | 300 |  |  |  |  |
| Cc1cc(C)c(NC(=O)c2sccc2S(=O)(=O)Nc2onc(C)c2Cl)c(C(=O)C(C)C)c1 | 59200 | 298 | 0.12 | 14000 |  |  |  |  |
| Cc1cc2c(cc1CC(=O)c1sccc1S(=O)(=O)Nc1onc(C)c1C)OCO2 |  |  |  | 10000 | ~100 |  |  |  |

Further lines, results first:

| Cmax [1] [ng/mL] | AUC [2] [µg·h/mL] | IC50 (Endothelin-1 receptor) [nM] | Selectivity [3] | bioavailability [4] [%] | bioavailability [5] [%] | bioavailability [6] [%] | half-life [7] [h] | SMILES |
| --- | --- | --- | --- | --- | --- | --- | --- | --- |
| 13000 | 45.8 | 0.17 | 14600 |  |  |  |  | Cc1cc(C)c(NC(=O)c2sccc2S(=O)(=O)Nc2onc(C)c2C)c(C)c1CC#N |
| 53900 | 171 | 0.1 | 8500 |  |  |  |  | Cc1cc(C)c(NC(=O)c2sccc2S(=O)(=O)Nc2noc(C)c2Cl)c(C)c1CC#N |
| 35900 | 103 | 0.17 | 7000 |  |  |  |  | Cc1cc(C)c(NC(=O)c2sccc2S(=O)(=O)Nc2onc(C)c2Cl)c(C)c1 |
| 42000 | 59.9 |  | 32900 |  |  |  |  | Cc1cc(C)c(NC(=O)c2sccc2S(=O)(=O)Nc2onc(C)c2Cl)c(C)c1CC#N |
| 48200 | 118 | 0.19 | 10900 |  |  |  |  | Cc1cc(C)c(NC(=O)c2sccc2S(=O)(=O)Nc2onc(C)c2Cl)c(C)c1O |
